Test results: ChEMBL document CHEMBL1687879, “Synthesis, glucose uptake activity and structure-activity relationships of some novel glitazones incorporated with glycine, aromatic and alicyclic amine moieties via two carbon acyl linker” (2011)

Assays:
Type in all cases: functional, Diaphragm
[1] = Antidiabetic activity in rat hemidiaphragm assessed as glucose uptake at 2 mg after 45 mins in absence of insulin
Procedure, shortened: (§1)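 Isolated rat hemi-diaphragm in Tyrode, test agent at 1 mg or 2 mg with or without insulin; 45 min incubation at 21 °C, shaking at 60 cycles/min. Medium glucose measured by GOD/POD enzymatic method; uptake expressed as mg/dl/45 min. Run in triplicate, mean ± SEM; groups compared by one-way ANOVA with Dunnett's post-test.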

[2] = Antidiabetic activity in rat hemidiaphragm assessed as glucose uptake at 1 mg after 45 mins in absence of insulin; procedure, shortened: as §1
[3] = Antidiabetic activity in rat hemidiaphragm assessed as glucose uptake at 2 mg after 45 mins in presence of insulin; procedure, shortened: as §1
[4] = Antidiabetic activity in rat hemidiaphragm assessed as glucose uptake at 1 mg after 45 mins in presence of insulin; procedure, shortened: as §1

Structure (SMILES) | Activity [1] [mg/dL] | Activity [2] [mg/dL] | Activity [3] [mg/dL] | Activity [4] [mg/dL]
CCc1cccc(CC)c1NC(=O)COc1ccc(/C=C2\SC(=S)NC2=O)cc1 | 15.66 | 14.5 | 28.5 | 28.83
Cc1ccc(NC(=O)COc2ccc(/C=C3\SC(=S)NC3=O)cc2)cc1 | 16.56 | 15.33 | 34.16 | 33.79
CN(CCOc1ccc(CC2SC(=O)NC2=O)cc1)c1ccccn1 (stereo not given) [ROSIGLITAZONE] | 20.36 | 19 | 50.33 | 48.34
Cc1ccc(NC(=O)COc2ccc(/C=C3\SC(=O)NC3=O)cc2)cc1 | 16.16 | 16 | 33.5 | 33.83
COc1ccc(/C=C2\SC(=O)N(CC(=O)Nc3ccccc3)C2=O)cc1 | 19.66 | 18.71 | 43.9 | 42.16
CCOC(=O)CNC(=O)CN1C(=O)S/C(=C\c2ccc(OC)cc2)C1=O | 18.79 | 18.28 | 43.07 | 41.5
O=C(COc1ccc(/C=C2\SC(=S)NC2=O)cc1)Nc1ccccc1 | 16.33 | 16.16 | 35.33 | 34.66
O=C(CN1C(=O)S/C(=C\c2ccccc2Cl)C1=O)Nc1ccccc1 | 14.03 | 13.81 | 27.16 | 26.03
O=C(CN1C(=O)S/C(=C\c2ccco2)C1=O)Nc1ccccc1 | 15.86 | 15.66 | 32.29 | 32.16
O=C(CN1C(=O)S/C(=C\c2ccccc2)C1=O)Nc1ccccc1 | 18 | 17.72 | 39 | 38.3
CCc1cccc(CC)c1NC(=O)COc1ccc(/C=C2\SC(=O)NC2=O)cc1 | 15 | 15.82 | 29.8 | 29
O=C(CN1C(=O)S/C(=C\c2ccccc2O)C1=O)Nc1ccccc1 | 18.33 | 18 | 42.26 | 41.85
O=C(CN1C(=O)S/C(=C\C=C\c2ccccc2)C1=O)Nc1ccccc1 | 16.16 | 15 | 36.66 | 36.16
COc1ccc(NC(=O)COc2ccc(/C=C3\SC(=O)NC3=O)cc2)cc1 | 16.83 | 16.66 | 35.66 | 34.16
O=C(CN1C(=O)S/C(=C\c2ccc(Cl)cc2)C1=O)Nc1ccccc1 | 16.9 | 16.83 | 36.66 | 36.03
COc1cc(/C=C2\SC(=O)N(CC(=O)Nc3ccccc3)C2=O)ccc1O | 16.96 | 15.5 | 30.83 | 28.5
O=C(CN1C(=O)S/C(=C\c2ccc(Cl)cc2Cl)C1=O)Nc1ccccc1 | 18.5 | 18.33 | 42.44 | 41.93
O=C(CN1C(=O)S/C(=C\c2cccc(Cl)c2)C1=O)Nc1ccccc1 | 17.63 | 17.83 | 40.5 | 39
O=C(COc1ccc(/C=C2\SC(=O)NC2=O)cc1)Nc1ccccc1 | 18.5 | 18.46 | 42.69 | 41.16
COc1ccc(NC(=O)COc2ccc(/C=C3\SC(=S)NC3=O)cc2)cc1 | 17.01 | 16.91 | 37.09 | 35
